Test results from ChEMBL document CHEMBL3612041, “Combating highly resistant emerging pathogen Mycobacterium abscessus and Mycobacterium tuberculosis with novel salicylanilide esters and carbamates” (Eur J Med Chem, 2015).
Values after ≈ are worked out from the molar mass of the structure shown.

Experiments:
[1] = tested on: Mycobacterium tuberculosis; experiment: Antimycobacterial activity against multidrug-resistance Mycobacterium tuberculosis A8 after 28 days by serial dilution method; format: functional; conditions: for MIC: Mycobacterium tuberculosis, A8, 672 h
Method in brief: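 Serial dilution in in-house Sula semisynthetic medium, pH 6.5. Compounds added as DMSO solutions at 10 doses, final 0.05–100 µg/mL. Incubation at 37 °C, 7 days for M. abscessus and 28 days for M. tuberculosis strains. MIC taken as the lowest concentration giving visible growth inhibition, confirmed by CFU on drug-free Löwenstein-Jensen medium after further equal incubation. Repeated at least twice.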

[2] = Selectivity index, ratio of IC50 for human MONO-MAC-6 cells to MIC for multidrug-resistance Mycobacterium tuberculosis A8; format: toxicity; conditions: read-out: Selectivity Index
[3] = tested on: Mycobacterium tuberculosis; experiment: Antimycobacterial activity against INH/RIF/rifabutine/streptomycin-resistance Mycobacterium tuberculosis 9449/2006 after 14 days by microbroth dilution method; format: functional; conditions: 9449/2006, 336 h
Method in brief: (§1)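 Micromethod MIC in Sula semisynthetic medium, pH 6.5. Incubation at 37 °C, read at 14 and 21 days. MIC taken as the lowest concentration giving complete inhibition of mycobacterial growth.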

[4] = tested on: Mycobacterium tuberculosis; experiment: Antimycobacterial activity against INH/RIF/rifabutine/streptomycin-resistance Mycobacterium tuberculosis 9449/2006 after 21 days by microbroth dilution method; format: functional; conditions: 9449/2006, 504 h; method in brief: as §1
[5] = tested on: Mycobacterium tuberculosis; experiment: Antimycobacterial activity against INH/RIF/rifabutine/streptomycin/ethambutol/ofloxacin/gentamicin/amikacin-resistance Mycobacterium tuberculosis Praha 131 after 14 days by microbroth dilution method; format: functional; conditions: Praha 131, 336 h; method in brief: as §1
[6] = tested on: Mycobacterium tuberculosis; experiment: Antimycobacterial activity against INH/RIF/rifabutine/streptomycin/ethambutol/ofloxacin/gentamicin/amikacin-resistance Mycobacterium tuberculosis Praha 131 after 21 days by microbroth dilution method; format: functional; conditions: Praha 131, 504 h; method in brief: as §1
[7] = Selectivity index, ratio of IC50 for human MONO-MAC-6 cells to MIC for INH/RIF/rifabutine/streptomycin-resistance Mycobacterium tuberculosis 9449/2006 after 21 days; format: toxicity; conditions: read-out: Selectivity Index
[8] = Selectivity index, ratio of IC50 for human MONO-MAC-6 cells to MIC for INH/RIF/rifabutine/streptomycin/ethambutol/ofloxacin/gentamicin/amikacin-resistance Mycobacterium tuberculosis Praha 131 after 21 days; format: toxicity; conditions: read-out: Selectivity Index

## O=C(Nc1ccc(Cl)c(Cl)c1)c1cc(Cl)ccc1O
[1]
  Activity: 8 CFU
  MIC: 1.6 µM (≈ 0.507 µg/mL)
[2]
  selectivity ratio: 2.3

## O=C(O)c1cnc(Cl)cn1
[1]
  MIC: > 633 µM

## O=C(Nc1ccc(C(F)(F)F)cc1)c1cc(Cl)ccc1O
[1]
  Activity: 0 CFU
  MIC: 1.6 µM (≈ 0.505 µg/mL)

## CCCNC(=O)Oc1ccc(Cl)cc1C(=O)Nc1ccc(Cl)c(Cl)c1
[1]
  Activity: 2 CFU
  MIC: 1.3 µM (≈ 0.522 µg/mL)
[3]
  MIC: 1 µM (≈ 0.402 µg/mL)
[4]
  MIC: 1 µM (≈ 0.402 µg/mL)
[5]
  MIC: 1 µM (≈ 0.402 µg/mL)
[6]
  MIC: 1 µM (≈ 0.402 µg/mL)
[2]
  selectivity ratio: 5.4
[7]
  selectivity ratio at 504 h: 7
[8]
  selectivity ratio at 504 h: 7

## O=C(Nc1ccc(C(F)(F)F)cc1)c1cc(Br)ccc1O
[1]
  Activity: 0 CFU
  MIC: 2.8 µM (≈ 1.01 µg/mL)
[2]
  selectivity ratio: 2.7

## O=C(c1ccccc1)c1ccc(NC(=O)c2cc(Cl)ccc2O)cc1
[1]
  Activity: 50 CFU
  MIC: 14.2 µM (≈ 5 µg/mL)
[2]
  selectivity ratio: 3.4

## O=C(Nc1ccc(Cl)c(Cl)c1)c1cc(Br)ccc1O
[1]
  Activity: 0 CFU
  MIC: 2.8 µM (≈ 1.01 µg/mL)
[2]
  selectivity ratio: 1.3

## O=C(c1ccccc1)c1ccc(NC(=O)c2cc(Br)ccc2O)cc1
[1]
  Activity: 1 CFU
  MIC: 12.7 µM (≈ 5.03 µg/mL)
[2]
  selectivity ratio: 1.7

## O=C(Oc1ccc(Cl)cc1C(=O)Nc1ccc(C(F)(F)F)cc1)c1cnc(Cl)cn1
[1]
  Activity: 1 CFU
  MIC: 1.1 µM (≈ 0.502 µg/mL)
[3]
  MIC: 1 µM (≈ 0.456 µg/mL)
[4]
  MIC: 2 µM (≈ 0.912 µg/mL)
[5]
  MIC: 1 µM (≈ 0.456 µg/mL)
[6]
  MIC: 1 µM (≈ 0.456 µg/mL)
[2]
  selectivity ratio: 1
[7]
  selectivity ratio at 504 h: 0.6
[8]
  selectivity ratio at 504 h: 1.1

## O=C(Oc1ccc(Cl)cc1C(=O)Nc1ccc(Cl)c(Cl)c1)c1cnc(Cl)cn1
[1]
  Activity: 0 CFU
  MIC: 4.4 µM (≈ 2.01 µg/mL)
[3]
  MIC: 1 µM (≈ 0.457 µg/mL)
[4]
  MIC: 2 µM (≈ 0.914 µg/mL)
[5]
  MIC: 1 µM (≈ 0.457 µg/mL)
[6]
  MIC: 2 µM (≈ 0.914 µg/mL)
[2]
  selectivity ratio: 2.3
[7]
  selectivity ratio at 504 h: 5.1
[8]
  selectivity ratio at 504 h: 5.1

## O=C(Oc1ccc(Br)cc1C(=O)Nc1ccc(C(F)(F)F)cc1)c1cnc(Cl)cn1
[1]
  Activity: 22 CFU
  MIC: 2 µM (≈ 1 µg/mL)
[3]
  MIC: 1 µM (≈ 0.501 µg/mL)
[4]
  MIC: 2 µM (≈ 1 µg/mL)
[5]
  MIC: 2 µM (≈ 1 µg/mL)
[6]
  MIC: 2 µM (≈ 1 µg/mL)
[2]
  selectivity ratio: 0.6
[7]
  selectivity ratio at 504 h: 0.6
[8]
  selectivity ratio at 504 h: 0.6

## O=C(Oc1ccc(Br)cc1C(=O)Nc1ccc(Cl)c(Cl)c1)c1cnc(Cl)cn1
[1]
  Activity: 11 CFU
  MIC: 2 µM (≈ 1 µg/mL)
[2]
  selectivity ratio: 2.9

## O=C(NCCCl)Oc1ccc(Cl)cc1C(=O)Nc1ccc(C(F)(F)F)cc1
[1]
  Activity: 0 CFU
  MIC: 1.2 µM (≈ 0.505 µg/mL)
[3]
  MIC: 0.5 µM (≈ 0.211 µg/mL)
[4]
  MIC: 1 µM (≈ 0.421 µg/mL)
[5]
  MIC: 1 µM (≈ 0.421 µg/mL)
[6]
  MIC: 2 µM (≈ 0.842 µg/mL)
[2]
  selectivity ratio: 6.3
[7]
  selectivity ratio at 504 h: 7.6
[8]
  selectivity ratio at 504 h: 3.8

## O=C(NCCCCl)Oc1ccc(Cl)cc1C(=O)Nc1ccc(C(F)(F)F)cc1
[1]
  Activity: 0 CFU
  MIC: 1.2 µM (≈ 0.522 µg/mL)
[3]
  MIC: 1 µM (≈ 0.435 µg/mL)
[4]
  MIC: 2 µM (≈ 0.87 µg/mL)
[5]
  MIC: 1 µM (≈ 0.435 µg/mL)
[6]
  MIC: 2 µM (≈ 0.87 µg/mL)
[2]
  selectivity ratio: 7.3
[7]
  selectivity ratio at 504 h: 4.4
[8]
  selectivity ratio at 504 h: 4.4

## O=C(NCCCl)Oc1ccc(Cl)cc1C(=O)Nc1ccc(Cl)c(Cl)c1
[1]
  Activity: 0 CFU
  MIC: 2.4 µM (≈ 1.01 µg/mL)
[2]
  selectivity ratio: 1.9

## O=C(NCCCCl)Oc1ccc(Cl)cc1C(=O)Nc1ccc(Cl)c(Cl)c1
[1]
  Activity: 1 CFU
  MIC: 1.2 µM (≈ 0.523 µg/mL)
[2]
  selectivity ratio: 2.1

## O=C(NCCCl)Oc1ccc(Br)cc1C(=O)Nc1ccc(C(F)(F)F)cc1
[1]
  Activity: 9 CFU
  MIC: 1.1 µM (≈ 0.512 µg/mL)
[3]
  MIC: 1 µM (≈ 0.466 µg/mL)
[4]
  MIC: 2 µM (≈ 0.931 µg/mL)
[5]
  MIC: 1 µM (≈ 0.466 µg/mL)
[6]
  MIC: 2 µM (≈ 0.931 µg/mL)
[2]
  selectivity ratio: 8.5
[7]
  selectivity ratio at 504 h: 4.7
[8]
  selectivity ratio at 504 h: 4.7

## O=C(NCCCCl)Oc1ccc(Br)cc1C(=O)Nc1ccc(C(F)(F)F)cc1
[1]
  Activity: 0 CFU
  MIC: 1 µM (≈ 0.48 µg/mL)
[3]
  MIC: 1 µM (≈ 0.48 µg/mL)
[4]
  MIC: 2 µM (≈ 0.959 µg/mL)
[5]
  MIC: 1 µM (≈ 0.48 µg/mL)
[6]
  MIC: 2 µM (≈ 0.959 µg/mL)
[2]
  selectivity ratio: 5.7
[7]
  selectivity ratio at 504 h: 2.9
[8]
  selectivity ratio at 504 h: 2.9

## O=C(NCCCl)Oc1ccc(Br)cc1C(=O)Nc1ccc(Cl)c(Cl)c1
[1]
  Activity: 0 CFU
  MIC: 2.2 µM (≈ 1.03 µg/mL)
[3]
  MIC: 1 µM (≈ 0.467 µg/mL)
[4]
  MIC: 2 µM (≈ 0.933 µg/mL)
[5]
  MIC: 1 µM (≈ 0.467 µg/mL)
[6]
  MIC: 2 µM (≈ 0.933 µg/mL)
[2]
  selectivity ratio: 3.1
[7]
  selectivity ratio at 504 h: 3.5
[8]
  selectivity ratio at 504 h: 3.5

## O=C(NCCCCl)Oc1ccc(Br)cc1C(=O)Nc1ccc(Cl)c(Cl)c1
[1]
  Activity: 2 CFU
  MIC: 1 µM (≈ 0.481 µg/mL)
[3]
  MIC: 1 µM (≈ 0.481 µg/mL)
[4]
  MIC: 2 µM (≈ 0.961 µg/mL)
[5]
  MIC: 1 µM (≈ 0.481 µg/mL)
[6]
  MIC: 1 µM (≈ 0.481 µg/mL)
[2]
  selectivity ratio: 9.5
[7]
  selectivity ratio at 504 h: 4.8
[8]
  selectivity ratio at 504 h: 9.5

## O=C(NCCCl)Oc1ccc(Cl)cc1C(=O)Nc1ccc(C(=O)c2ccccc2)cc1
[1]
  Activity: 21 CFU
  MIC: 10.9 µM (≈ 4.98 µg/mL)
[2]
  selectivity ratio: 3.5

## O=C(NCCCCl)Oc1ccc(Cl)cc1C(=O)Nc1ccc(C(=O)c2ccccc2)cc1
[1]
  Activity: 0 CFU
  MIC: 21.3 µM (≈ 10 µg/mL)
[2]
  selectivity ratio: 0.8

## CCCNC(=O)Oc1ccc(Cl)cc1C(=O)Nc1ccc(C(=O)c2ccccc2)cc1
[1]
  Activity: 6 CFU
  MIC: 11.5 µM (≈ 5.02 µg/mL)
[2]
  selectivity ratio: 1.6

## O=C(NCCCl)Oc1ccc(Br)cc1C(=O)Nc1ccc(C(=O)c2ccccc2)cc1
[1]
  Activity: 0 CFU
  MIC: 20 µM (≈ 10 µg/mL)
[2]
  selectivity ratio: 1.2

## O=C(NCCCCl)Oc1ccc(Br)cc1C(=O)Nc1ccc(C(=O)c2ccccc2)cc1
[1]
  Activity: 1 CFU
  MIC: 1.9 µM (≈ 0.98 µg/mL)
[2]
  selectivity ratio: 6.6

## O=C(Oc1ccc(Cl)cc1C(=O)Nc1ccc(C(F)(F)F)cc1)c1cnccn1
[4]
  MIC: 0.5 µM (≈ 0.211 µg/mL)
[6]
  MIC: 1 µM (≈ 0.422 µg/mL)

## O=C(Oc1ccc(Cl)cc1C(=O)Nc1ccc(Cl)c(Cl)c1)c1cnccn1
[4]
  MIC: 0.25 µM (≈ 0.106 µg/mL)
[6]
  MIC: 0.125 µM (≈ 0.0528 µg/mL)

## O=C(Oc1ccc(Br)cc1C(=O)Nc1ccc(C(F)(F)F)cc1)c1cnccn1
[4]
  MIC: 0.5 µM (≈ 0.233 µg/mL)
[6]
  MIC: 0.5 µM (≈ 0.233 µg/mL)

## NNC(=O)c1ccncc1 [ISONIAZID]
[1]
  Activity: 12 CFU
  MIC: 7.3 µM (≈ 1 µg/mL)
